In ChEMBL document CHEMBL1140207, “A small molecule inhibitor, 1,2,4,5-benzenetetraamine tetrahydrochloride, targeting the y397 site of focal adhesion kinase decreases tumor growth” (J Med Chem, 2008) one finds Activity data, which are given here for two molecules.

The source made the active and inactive calls. The calls are words filed in the database; no cut-off is given here.

One experiment has as its system C8161. Nature of the experiment: Cytotoxicity against human C8161 cells assessed as decrease in cell viability at 100 uM after 24 hrs by MTT assay. It counts as functional, cell-based. In outline:
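Cells from breast cancer and melanoma lines were exposed to compound for 24 h and viability was read by MTT assay. A reference FAK inhibitor served as the control.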

Experiment [1] addresses Focal adhesion kinase 1 (Homo sapiens) (UniProt Q05397). As to the kind of experiment: Inhibition of FAK-Y397 phosphorylation in human BT474 cells at 100 uM by Western blotting. To be noted: BT-474, TDE = time-dependent effect. The experiment is classed as cell-based. Put shortly:
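BT474 cells given 100 μM for 1–24 h; Y397-FAK and total FAK normalized to β-actin by densitometry, expressed relative to untreated; three independent experiments, mean ± SE.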

Experiment [2] has as its system BT-474. Nature of the experiment: Effect on human BT474 cell survival assessed as cell detachment at 50 uM after 24 hrs by hemocytometer. It counts as functional. Put shortly:
(§1)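 BT474 cells treated at a range of doses; detached cells counted on a hemacytometer; means ± standard errors of three independent experiments, versus untreated cells.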

Experiment [3] relates to BT-474. Nature of the experiment: Induction of apoptosis in human BT474 cells at 20 uM after 24 hrs by […] staining. It counts as functional. Put shortly:
(§2)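 BT474 cells treated 24 h at various doses; apoptotic nuclei scored by Hoechst staining; means ± SD of four independent experiments versus untreated cells.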

Experiment [4] addresses Focal adhesion kinase 1 (Homo sapiens) (UniProt Q05397). Nature of the experiment: Inhibition of total FAK phosphorylation in human BT474 cells at 100 uM by Western blotting. It counts as cell-based. The conditions noted are these: BT-474, TDE = time-dependent effect. Put shortly: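 BT474 lysates immunoprecipitated with FAK antibody, blotted with phosphotyrosine antibody, then stripped and reprobed for FAK.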

The test system of experiment [5] is BT-474. Nature of the experiment: Inhibition of human BT474 cells adhesion on collagen coated plates at 100 uM after 3 hrs by crystal violet staining.
Experiment [6] has as its system BT-474. Nature of the experiment: Induction of apoptosis in human BT474 cells assessed as presence of apoptotic nuclei at 20 uM after 24 hrs by […] staining. The experiment is classed as functional, cell-based. In outline: as §2
The subject of experiment [7] is BT-474. As to the kind of experiment: Induction of apoptosis in human BT474 cells assessed as cleavage of 89 kDa PARP at 1 uM after 24 hrs by Western blotting. The experiment is classed as functional, cell-based. Put shortly:
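BT474 cells treated at various doses; lysates immunoblotted with PARP antibody, scoring cleaved 89 kDa fragment.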

The test system of experiment [8] is BT-474. As to the kind of experiment: Induction of apoptosis in human BT474 cells at 10 uM after 24 hrs by […] staining. It counts as functional. In outline:
as §2

For experiment [9], the system named is BT-474. Nature of the experiment: Effect on human BT474 cell survival assessed as cell detachment at 10 uM after 24 hrs by hemocytometer. The experiment is classed as functional. In outline:
as §1

Focal adhesion kinase 1 (Homo sapiens), sequence (Q05397 2-1052 limits assumed): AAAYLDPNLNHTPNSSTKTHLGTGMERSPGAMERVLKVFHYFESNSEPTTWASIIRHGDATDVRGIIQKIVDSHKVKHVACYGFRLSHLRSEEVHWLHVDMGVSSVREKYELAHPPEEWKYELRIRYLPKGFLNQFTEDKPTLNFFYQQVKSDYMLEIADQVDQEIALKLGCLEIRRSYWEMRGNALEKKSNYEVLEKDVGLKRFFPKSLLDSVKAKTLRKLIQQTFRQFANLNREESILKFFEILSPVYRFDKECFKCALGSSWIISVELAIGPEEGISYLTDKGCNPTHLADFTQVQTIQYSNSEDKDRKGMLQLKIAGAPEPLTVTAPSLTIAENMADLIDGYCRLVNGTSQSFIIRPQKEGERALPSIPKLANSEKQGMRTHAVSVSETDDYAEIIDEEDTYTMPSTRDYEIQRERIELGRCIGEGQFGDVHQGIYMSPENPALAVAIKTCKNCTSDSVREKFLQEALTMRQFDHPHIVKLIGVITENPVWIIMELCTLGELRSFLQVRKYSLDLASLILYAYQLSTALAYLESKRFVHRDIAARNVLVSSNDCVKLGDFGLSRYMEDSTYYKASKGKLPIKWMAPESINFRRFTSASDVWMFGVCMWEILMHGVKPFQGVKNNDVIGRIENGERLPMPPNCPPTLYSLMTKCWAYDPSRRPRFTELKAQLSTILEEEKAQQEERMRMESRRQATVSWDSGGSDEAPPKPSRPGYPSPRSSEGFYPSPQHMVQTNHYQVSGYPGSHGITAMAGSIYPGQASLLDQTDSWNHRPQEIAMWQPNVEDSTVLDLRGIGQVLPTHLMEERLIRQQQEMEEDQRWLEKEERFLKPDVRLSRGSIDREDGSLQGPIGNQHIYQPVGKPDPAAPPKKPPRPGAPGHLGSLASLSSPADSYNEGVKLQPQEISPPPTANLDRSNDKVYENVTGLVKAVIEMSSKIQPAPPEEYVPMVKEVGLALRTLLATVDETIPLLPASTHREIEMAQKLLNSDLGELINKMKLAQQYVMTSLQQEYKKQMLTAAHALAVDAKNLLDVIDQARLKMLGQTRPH

Take `Brc1ccc(C[N+]23CN4CN(CN(C4)C2)C3)cc1`: in the experiment on C8161, the outcome was Active.
`CNC(=O)c1ccccc1Nc1nc(Nc2ccc(N3CCOCC3)cc2OC)ncc1Cl`: the Activity entry in experiment [1] is “tde”; with BT-474 [2], over 80%; in the experiment on BT-474 [3], 69%; in experiment [4] it was “tde”; in the experiment on BT-474 [8] it was 35%; in the experiment on BT-474 [9] it was 30%. Also, the result with BT-474 [5], with BT-474 [6] and in the experiment on BT-474 [7] was Active.
